# Assays:
# [1] = target: Delta-type opioid receptor (Mus musculus) (UniProt P32300); test: Antagonist potency was determined using D-Ala2, D-Leu5 enkephalin28 (DADLE) at delta-opioid receptor in mouse vas deferens (MVD); IC50 ratio; type: functional
# How it was run: (§1)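 Electrically stimulated tissue: agonists were morphine (μ) and ethylketazocine (κ) in guinea pig ileal longitudinal muscle, and DADLE (δ) in mouse vas deferens. Antagonist at 100 nM was incubated 15 min. IC50 ratio is agonist IC50 with antagonist divided by control IC50 in the same preparation, n ≥ 3, ±SE.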
# [2] = target: Opioid receptors; mu & delta (Homo sapiens) (UniProt P41143+P35372); test: Selectivity ratio is the ratio between delta and mu receptor; type: protein assay
# Chain of Opioid receptors; mu & delta (Homo sapiens) (P35372 whole entry, looked up): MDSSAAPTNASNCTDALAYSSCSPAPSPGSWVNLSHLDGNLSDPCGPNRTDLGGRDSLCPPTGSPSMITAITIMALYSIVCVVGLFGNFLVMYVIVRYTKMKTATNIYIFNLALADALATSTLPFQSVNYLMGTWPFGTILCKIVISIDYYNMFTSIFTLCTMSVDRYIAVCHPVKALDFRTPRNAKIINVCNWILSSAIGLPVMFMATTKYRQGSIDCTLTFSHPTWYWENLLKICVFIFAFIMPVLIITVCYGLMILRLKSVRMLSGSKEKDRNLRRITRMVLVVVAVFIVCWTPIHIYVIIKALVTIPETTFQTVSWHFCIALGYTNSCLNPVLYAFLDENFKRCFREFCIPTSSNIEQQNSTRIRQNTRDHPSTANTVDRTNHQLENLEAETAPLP
# Chain of Opioid receptors; mu & delta (Homo sapiens) (P41143 whole entry, looked up): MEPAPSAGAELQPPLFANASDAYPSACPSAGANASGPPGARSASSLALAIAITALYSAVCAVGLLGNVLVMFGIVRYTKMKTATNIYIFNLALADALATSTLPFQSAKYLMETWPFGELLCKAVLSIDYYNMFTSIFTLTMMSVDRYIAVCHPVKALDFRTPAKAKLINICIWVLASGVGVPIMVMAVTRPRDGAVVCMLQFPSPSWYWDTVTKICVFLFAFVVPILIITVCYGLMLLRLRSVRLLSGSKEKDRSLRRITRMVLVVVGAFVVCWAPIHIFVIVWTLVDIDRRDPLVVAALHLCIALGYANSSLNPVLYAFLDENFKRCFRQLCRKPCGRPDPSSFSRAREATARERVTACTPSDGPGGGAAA
# How it was run: (§2)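 Selectivity ratio is the DADLE IC50 ratio divided by the morphine (δ/μ) or ethylketazocine (δ/κ) IC50 ratio. These IC50 ratios come from smooth muscle with 100 nM antagonist, 15 min. A value of 1 was used wherever an IC50 ratio was <1.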
# [3] = target: Mu-type opioid receptor (Cavia porcellus) (UniProt P97266); test: Antagonist potency using morphine at mu-opioid receptor in electrically stimulated guinea pig ileal longitudinal muscle (GPI); IC50 ratio; type: functional; how it was run: as §1
# Chain of Mu-type opioid receptor (Cavia porcellus) (P97266 whole entry): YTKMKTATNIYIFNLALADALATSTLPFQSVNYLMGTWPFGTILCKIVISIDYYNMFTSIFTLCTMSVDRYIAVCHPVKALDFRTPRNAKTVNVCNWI
# [4] = target: Kappa-type opioid receptor (Cavia porcellus) (UniProt P41144); test: Antagonist potency was determined using ethylketazocine at kappa-opioid receptor in electrically stimulated guinea pig ileal longitudinal muscle (GPI); IC50 ratio; type: functional; how it was run: as §1
# Chain of Kappa-type opioid receptor (Cavia porcellus) (P41144 whole entry): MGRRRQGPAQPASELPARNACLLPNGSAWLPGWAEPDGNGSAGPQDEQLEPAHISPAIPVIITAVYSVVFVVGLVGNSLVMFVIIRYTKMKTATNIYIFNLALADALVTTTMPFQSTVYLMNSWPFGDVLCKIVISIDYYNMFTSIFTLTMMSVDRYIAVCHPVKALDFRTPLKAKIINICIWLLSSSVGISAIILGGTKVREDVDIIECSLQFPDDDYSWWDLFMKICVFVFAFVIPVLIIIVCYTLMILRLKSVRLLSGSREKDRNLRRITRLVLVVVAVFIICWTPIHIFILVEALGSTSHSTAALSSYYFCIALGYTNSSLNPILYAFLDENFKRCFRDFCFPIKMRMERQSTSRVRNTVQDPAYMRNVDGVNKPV
# [5] = target: Opioid receptors; delta & kappa (Homo sapiens) (UniProt P41145+P41143); test: Selectivity ratio is the ratio between delta and kappa receptor; type: protein assay; how it was run: as §2
# Chain of Opioid receptors; delta & kappa (Homo sapiens) (P41143 whole entry, looked up): as the sequence (P41143 whole entry, looked up) above
# Chain of Opioid receptors; delta & kappa (Homo sapiens) (P41145 whole entry, looked up): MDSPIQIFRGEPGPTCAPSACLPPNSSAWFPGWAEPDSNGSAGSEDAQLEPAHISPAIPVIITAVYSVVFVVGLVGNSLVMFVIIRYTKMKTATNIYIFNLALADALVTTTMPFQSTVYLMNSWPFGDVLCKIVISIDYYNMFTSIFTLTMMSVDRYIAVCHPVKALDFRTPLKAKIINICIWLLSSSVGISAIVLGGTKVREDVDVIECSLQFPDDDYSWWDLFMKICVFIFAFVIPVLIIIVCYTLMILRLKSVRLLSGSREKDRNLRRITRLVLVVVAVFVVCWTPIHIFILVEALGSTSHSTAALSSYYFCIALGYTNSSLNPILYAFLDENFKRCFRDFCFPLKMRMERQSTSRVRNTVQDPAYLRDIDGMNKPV
# [6] = target: Mu-type opioid receptor (Mus musculus) (UniProt P42866); test: Antagonist potency was determined using morphine in mu-opioid receptor by icv administration in mouse after 24 hr; ED50 ratio; type: functional, organism-based
# Chain of Mu-type opioid receptor (Mus musculus) (P42866 whole entry): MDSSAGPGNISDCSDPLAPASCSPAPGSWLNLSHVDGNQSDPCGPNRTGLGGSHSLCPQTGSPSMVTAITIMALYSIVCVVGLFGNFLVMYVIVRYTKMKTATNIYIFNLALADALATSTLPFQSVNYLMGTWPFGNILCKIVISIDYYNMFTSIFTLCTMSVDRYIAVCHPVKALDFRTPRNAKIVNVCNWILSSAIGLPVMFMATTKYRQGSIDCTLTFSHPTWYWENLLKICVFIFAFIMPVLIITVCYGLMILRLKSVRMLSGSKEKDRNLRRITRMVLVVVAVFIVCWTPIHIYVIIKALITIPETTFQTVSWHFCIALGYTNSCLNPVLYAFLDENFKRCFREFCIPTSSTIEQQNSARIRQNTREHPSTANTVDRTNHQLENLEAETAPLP
# How it was run: (§3)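 Mouse abdominal stretch antinociception assay. Antagonist was given icv at 5 nmol, with agonists tested 24 h later. DSLET and DPDPE were given icv; morphine and U50488 were given sc. ED50 ratio is agonist ED50 with antagonist divided by control ED50, with 95% confidence limits.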
# [7] = target: Delta-type opioid receptor (Mus musculus) (UniProt P32300); test: Antagonist potency was determined using DPDPE in delta1-opioid receptor by icv administration in mouse after 24 hr; ED50 ratio; type: functional, organism-based; how it was run: as §3
# [8] = target: Kappa-type opioid receptor (Mus musculus) (UniProt P33534); test: Antagonist potency was determined using U-50,488 in kappa-opioid receptor by icv administration in mouse after 24 hr; ED50 ratio; type: functional, organism-based; how it was run: as §3
# Chain of Kappa-type opioid receptor (Mus musculus) (P33534 whole entry): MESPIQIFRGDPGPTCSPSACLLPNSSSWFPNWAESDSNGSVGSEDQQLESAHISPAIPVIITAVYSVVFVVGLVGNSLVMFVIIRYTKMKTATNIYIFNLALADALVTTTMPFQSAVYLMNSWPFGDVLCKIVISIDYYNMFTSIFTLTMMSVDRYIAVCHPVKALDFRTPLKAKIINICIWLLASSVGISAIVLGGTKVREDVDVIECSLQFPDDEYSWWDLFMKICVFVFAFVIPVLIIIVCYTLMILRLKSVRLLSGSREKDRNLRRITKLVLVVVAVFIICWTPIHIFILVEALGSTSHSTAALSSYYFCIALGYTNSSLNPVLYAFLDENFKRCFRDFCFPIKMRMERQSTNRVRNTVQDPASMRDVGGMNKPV
# [9] = target: Delta-type opioid receptor (Mus musculus) (UniProt P32300); test: Antagonist potency was determined using […] in delta2-opioid receptor by icv administration in mouse after 24 hr; ED50 ratio; type: functional, organism-based; how it was run: as §3
# Chain of Delta-type opioid receptor (Mus musculus) (P32300 whole entry): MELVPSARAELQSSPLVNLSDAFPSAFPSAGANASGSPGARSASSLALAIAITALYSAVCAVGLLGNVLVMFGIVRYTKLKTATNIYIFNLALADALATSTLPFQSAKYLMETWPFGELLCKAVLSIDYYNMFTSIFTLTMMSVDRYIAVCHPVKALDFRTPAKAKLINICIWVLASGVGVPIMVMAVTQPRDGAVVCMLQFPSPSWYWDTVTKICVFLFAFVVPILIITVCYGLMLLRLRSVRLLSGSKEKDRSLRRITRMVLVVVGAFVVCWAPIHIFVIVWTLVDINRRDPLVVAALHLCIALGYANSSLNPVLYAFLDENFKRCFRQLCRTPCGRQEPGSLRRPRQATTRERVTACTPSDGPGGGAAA
structure (smiles),measurement,setting,value
Nc1cccc(Cn2c3c(c4ccccc42)C[C@@]2(O)[C@H]4Cc5ccc(O)c6c5[C@@]2(CCN4CC2CC2)[C@H]3O6)c1,Ratio,[1],148
same,Selectivity ratio,[2],111
same,Ratio,[3],1.3
same,Ratio,[4],1.5
same,Selectivity ratio,[5],100
Oc1ccc2c3c1O[C@H]1c4[nH]c5ccccc5c4C[C@@]4(O)[C@@H](C2)N(CC2CC2)CC[C@]314,Ratio,[1],459
same,Selectivity ratio,[2],41
same,Ratio,[3],11.2
same,Ratio,[4],1.3
same,Selectivity ratio,[5],353
O=[N+]([O-])c1cccc(Cn2c3c(c4ccccc42)C[C@@]2(O)[C@H]4Cc5ccc(O)c6c5[C@@]2(CCN4CC2CC2)[C@H]3O6)c1,Ratio,[1],112
same,Selectivity ratio,[2],112
same,Ratio,[3],0.9
same,Ratio,[4],0.6
same,Selectivity ratio,[5],112
O=[N+]([O-])c1ccccc1Cn1c2c(c3ccccc31)C[C@@]1(O)[C@H]3Cc4ccc(O)c5c4[C@@]1(CCN3CC1CC1)[C@H]2O5,Ratio,[1],31
same,Selectivity ratio,[2],13
same,Ratio,[3],2.3
same,Ratio,[4],0.8
same,Selectivity ratio,[5],31
Oc1ccc2c3c1O[C@H]1c4c(c5ccccc5n4Cc4c(F)c(F)c(F)c(F)c4F)C[C@@]4(O)[C@@H](C2)N(CC2CC2)CC[C@]314,Ratio,[1],52
same,Selectivity ratio,[2],37
same,Ratio,[3],1.4
same,Ratio,[4],0.7
same,Selectivity ratio,[5],52
O=[N+]([O-])c1ccc(Cn2c3c(c4ccccc42)C[C@@]2(O)[C@H]4Cc5ccc(O)c6c5[C@@]2(CCN4CC2CC2)[C@H]3O6)cc1,Ratio,[1],38
same,Selectivity ratio,[2],38
same,Ratio,[3],0.5
same,Ratio,[4],0.4
same,Selectivity ratio,[5],38
Oc1ccc2c3c1O[C@H]1c4c(c5ccccc5n4Cc4ccccc4)C[C@@]4(O)[C@@H](C2)N(CC2CC2)CC[C@]314,Ratio,[1],208
same,Ratio,[6],1.2
same,Selectivity ratio,[2],131
same,Ratio,[7],1.3
same,Ratio,[8],0.77
same,Ratio,[3],1.6
same,Ratio,[4],0.4
same,Selectivity ratio,[5],208
same,Ratio,[9],10
Nc1ccc(Cn2c3c(c4ccccc42)C[C@@]2(O)[C@H]4Cc5ccc(O)c6c5[C@@]2(CCN4CC2CC2)[C@H]3O6)cc1,Ratio,[1],288
same,Ratio,[6],1.1
same,Selectivity ratio,[2],106
same,Ratio,[8],0.64
same,Ratio,[3],2.7
same,Ratio,[4],1.5
same,Selectivity ratio,[5],188
same,Ratio,[9],5.9
Nc1ccccc1Cn1c2c(c3ccccc31)C[C@@]1(O)[C@H]3Cc4ccc(O)c5c4[C@@]1(CCN3CC1CC1)[C@H]2O5,Ratio,[1],120
same,Selectivity ratio,[2],120
same,Ratio,[3],1
same,Ratio,[4],0.9
same,Selectivity ratio,[5],120

# Reference: ChEMBL document CHEMBL1127548, “N-benzylnaltrindoles as long-acting delta-opioid receptor antagonists” (J Med Chem, 1994)
